Screens as filed in PubChem BioAssay.
A selection: hits, their analogues and other compounds. The true share with any hit is near 2.8%.
PGE2 EP2 inh: EP2 receptor (human) inhibition | P43116 | C6 glioma cells expressing human EP2, cAMP TR-FRET; cells stimulated with saturating PGE2 | inhibition, % at 25 µM | 0.52% of 260,000 active | AID 1422;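 active = percent inhibition above 40 after rounding to a whole number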;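 note: rat C6 glioma host cells with rolipram phosphodiesterase inhibitor present; the protocol text gives 20 µM as final concentration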
Target sequence (P43116 whole entry, looked up): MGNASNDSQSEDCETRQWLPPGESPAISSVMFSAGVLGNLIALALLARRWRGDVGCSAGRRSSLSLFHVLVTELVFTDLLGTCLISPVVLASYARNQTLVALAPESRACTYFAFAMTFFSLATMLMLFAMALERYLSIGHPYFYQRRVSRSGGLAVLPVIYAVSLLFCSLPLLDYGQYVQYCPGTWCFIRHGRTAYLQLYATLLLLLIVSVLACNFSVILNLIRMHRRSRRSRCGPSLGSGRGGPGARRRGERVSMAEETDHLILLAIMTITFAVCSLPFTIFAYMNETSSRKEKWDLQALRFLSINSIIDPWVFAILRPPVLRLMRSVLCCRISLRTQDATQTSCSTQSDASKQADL
NPY Y2 blocker: antagonists of human neuropeptide Y receptor Y2 | NPY-Y2 expressing cells, antagonist mode | AID 793 | inhibition, % at 2.7 µM | P49146 | 0.99% of 140,000 active; in the data active = inhibition above about 17%
EP2 mod: modulates human prostaglandin E2 receptor EP2 signaling; P43116; EP2-expressing cells, cAMP HTRF FRET, PGE2 co-stimulation; induction, % at 25 µM; 0.83% of 260,000 active; AID 940;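 active = compounds whose cAMP rise, as percent of the full-agonist control response, exceeds 60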;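 note: rat C6 glioma line stably carrying human EP2 under a CMV promoter; the protocol text gives 20 µM as final concentration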
NPY-Y2 PAM-ag: potentiates or activates human NPY-Y2 receptor | cells expressing NPY-Y2, potentiator/agonist read-out | P49146 | activation, % at 3.6 µM | AID 1359 | 0.45% of 220,000 active; in the data active = activation above about 27%;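 note: cells stimulated with NPY near EC25 plus isoproterenol at EC100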
NPY-Y1 antag: NPY-Y1 (human) receptor antagonism | P25929 | HEK293-CNG Y1 cells, membrane potential fluorescence; NPY at EC95, then isoproterenol | inhibition, % at 3.6 µM | 1% of 200,000 active | AID 1040;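 active = inhibition above the campaign mean inhibition of all tested compounds plus 3 SD, cut at about 20% in these data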
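material = HEK293 cells with Y1 receptor plus CNG channel | also added = NPY 25 nM then isoproterenol 1 µM plus Ro 20-1724 25 µM | schedule = dye 3 h, compound 60 min room temperature, stimulation 45 min | measured by = membrane potential fluorescence | benchmarks = high control isoproterenol alone, low control NPY with isoproterenol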
NPY1 pot ag: potentiates or activates human NPY-Y1 receptor; NPY-Y1 expressing cells, potentiator/agonist activation; activation, % at 3.6 µM; 0.37% of 220,000 active; AID 1304; in the data active = activation above about 33%, passing the limit was not always enough;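 note: cells stimulated with NPY at EC10 then isoproterenol at EC100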
Hits are given with their value; - = inactive; . = no result shown; ! = repeats disagree.

SMILES | PGE2 EP2 inh | NPY Y2 blocker | EP2 mod | NPY-Y2 PAM-ag | NPY-Y1 antag | NPY1 pot ag
CC(C)C(c1nnnn1C(C)(C)C)N1CCN(c2cccc(Cl)c2)CC1 (configuration not stated) | - | 22 | - | - | 48 | -
c1ccc(-c2nc(NCCCN3CCOCC3)c3ccccc3n2)cc1 | - | - | - | - | - | -
Cc1sc2nc(CN3CCN(C/C=C/c4ccccc4)CC3)[nH]c(=O)c2c1C | - | . | - | . | . | .
CCc1nn(CCC(N)=O)c(=O)c2cc3sccc3n12 | - | . | - | . | . | .
CCn1c(=S)sc2c(=O)n(-c3ccccc3)c(SC)nc21 | - | - | - | - | - | -
CCOC(=O)c1cc2sccc2n1Cc1cccc(F)c1 | - | . | 85 | . | . | .
Cc1ccc2nc3sc(C(=O)Nc4nc(C)cs4)c(N)c3cc2c1 | - | . | - | . | . | .
O=C(NC1CCCC1)C(c1ccsc1)N(Cc1ccccc1)C(=O)Cc1cccs1 (configuration not stated) | . | 33.0 | - | - | 60.2 | -
C[N+](C)(C)CCC(=O)c1cccc2ccccc12 | 106 | . | - | . | . | .
COc1ccccc1CN(Cc1nc2ccccc2c(=O)[nH]1)C(=O)Nc1ccc(C)cc1 | - | - | - | - | - | -
CNc1nc(Cl)c(SC)c(N2CCOCC2)n1 | - | . | - | - | - | -
CC(C)CO/C(=N/S(=O)(=O)c1ccccc1)c1ccccc1 | - | - | 64.7 | - | - | -
Cc1cc2cc(CN(CCO)C(=S)NCCCN3CCOCC3)c(=O)[nH]c2cc1C | - | . | - | . | . | .
COc1ccc(NC(=O)N(Cc2ccc3c(c2)OCO3)Cc2cc3cccc(C)c3[nH]c2=O)cc1 | - | . | - | . | . | .
CCOc1ccccc1C1C2=C(CC(C)(C)CC2=O)N(C)C2=C1C(=O)CC(C)(C)C2 | - | . | - | . | . | .
O=C(Nc1ccccc1)c1nn(-c2ccccc2)c(=O)cc1C(F)(F)F | - | - | - | - | - | -
COc1ccc2c(c1)N(CC[C@H]1CCCCN1C)c1ccccc1S2 | 41.3 | . | - | . | . | .
O=C(NC1CCCc2c1cnn2-c1ccc(F)cc1F)c1ccccn1 (configuration not stated) | 45 | . | - | - | - | -
CCC(C)(C)NC(=O)C(c1ccc(C)o1)N(Cc1cccs1)C(=O)Cn1nnc2ccccc21 (configuration not stated) | - | 50 | - | - | 70 | -
Cc1cccc2cc(CN(CCCO)C(=S)NCCCN(C)C)c(=O)[nH]c12 | - | . | - | . | . | .
COc1ccc(CN(C(=O)c2ccco2)c2ccc(C)c(C)c2)cc1 | - | . | 64.8 | - | - | -
COC1=CC(=O)C(O)=C/C1=C\C=C\c1ccccc1 | 111.5 | . | - | . | . | .
CC(=O)c1sc(C(=O)O)c(-c2ccco2)c1-c1ccco1 | 43 | . | - | - | . | -
O=C1CC2(CCN(C(=O)C3CCCC3)CC2)Oc2ccccc21 | . | . | - | . | . | .
COc1ccc(C2CCN(CC(=O)NCc3ccco3)CC2)cc1 | - | . | - | . | . | .
SMILES | PGE2 EP2 inh | NPY Y2 blocker | EP2 mod | NPY-Y2 PAM-ag | NPY-Y1 antag | NPY1 pot ag
O=C(COC(=O)[C@@H]1CCCN1S(=O)(=O)c1ccc(Cl)cc1)NC12CC3CC(CC(C3)C1)C2 | 67.9 | - | - | - | - | -
c1cn(-c2ncnc3sc4c(c23)CCCC4)cn1 | - | - | - | - | - | -
Cc1cc(C)cc(Oc2nc(C(F)(F)F)nc3ccccc23)c1 | - | - | 60.6 | - | - | -
N/C(Cc1ccc(Cl)c(Cl)c1)=N\OC(=O)c1cccs1 | - | - | - | - | - | -
COc1cc(C(C(=O)NC2CCCCC2)N(Cc2cccs2)C(=O)Cc2c[nH]c3ccccc23)cc(OC)c1OC (configuration not stated) | - | - | - | 31.5 | - | -
CCc1n[nH]c(=S)n1/N=C/c1cc(Br)c(O)c(OC)c1 | - | . | - | - | . | -
CCSc1nc2c(c(=O)n(C)c(=O)n2C)n1Cc1cccc2ccccc12 | - | . | 72 | . | . | .
CC1CCC(C(C)C)C(OC(=O)Cn2c(-c3ccccc3)[n+](C)c3ccccc32)C1 (configuration not stated) | - | 80 | - | - | 112 | -
CC(=O)n1c2ccccc2c2ccccc21 | - | - | - | - | - | -
CC(C)CN=Cc1c(O)c([N+](=O)[O-])cc2oc3c(c12)CCCC3 | - | - | - | - | - | -
O=C(COc1ccc(Br)cc1)Nc1ccc([N+](=O)[O-])cn1 | - | - | - | - | 21 | -
N#CC(C#N)=C1C=CC=CN1/C(=C\c1ccco1)C(=O)c1ccc(Br)cc1 | 49 | - | - | - | - | -
CC(=O)NC1C(=O)N(CCc2ccccc2)c2ccc(Br)cc21 (configuration not stated) | . | 23.1 | - | - | 23.2 | -
C=C1CC(C)OC(c2ccccc2OCC(O)CN2CCCCC2)C1 (configuration not stated) | - | - | - | 69.8 | - | 75.4
O=C(CN(Cc1ccccc1)S(=O)(=O)c1ccc(F)cc1)NCCC1=CCCCC1 | - | - | - | - | - | -
CCOC(=O)C1=C(N)OC2=C(C(=O)CC(C)(C)C2)C1c1ccc(C)cc1 (configuration not stated) | - | . | 79 | . | . | .
COc1cc([N+](=O)[O-])ccc1NC(=S)Nc1cccc(C(=O)O)c1 | - | - | - | - | - | -
c1coc(C2OCC3(CO2)COC(c2ccco2)OC3)c1 (configuration not stated) | 54 | . | - | - | . | -
CC(C)(C)NC(=O)C(c1ccco1)N(Cc1ccccc1Cl)C(=O)Cn1nnc2ccccc21 (configuration not stated) | - | . | - | . | . | .
CCCCN(CCCC)CC(O)COc1ccccc1Br (configuration not stated) | - | 26 | - | - | 40 | -
N#Cc1c(NC(=O)CSc2ncccn2)oc(-c2ccccc2)c1-c1ccccc1 | - | - | . | - | - | -
O=C(C[N+]12CN3CN(CN(C3)C1)C2)c1ccc(-c2ccccc2)cc1 | 57.8 | . | - | . | . | .
O=C(Cc1ccc(Br)cc1)Nc1ncc([N+](=O)[O-])s1 | - | . | - | 62 | . | 50
